pIC50: −log10 of the molar value. Activity calls are given as the source filed them. No cut-off for these calls is given here.
Assays:
Mus musculus [1] = assay: Prevention of C1qc gene upregulation in 5XFAD mouse hippocampus at 1200 ppm administered as rodent chow starting from 1.5 months and measured after 7 months by Nanostring analysis; assay type: functional, tissue-based; conditions: route po, time 5.5 months
[2] = target: Phosphatidylinositol 4,5-bisphosphate 3-kinase catalytic subunit gamma isoform (Homo sapiens, UniProt P48736); assay: Inhibition of PIK3CG (unknown origin)
[3] = target: G protein-coupled receptor kinase 5 (Homo sapiens, UniProt P34947); assay: Inhibition of GRK5 (unknown origin)
[4] = Effect on Zfp286 gene expression in wildtype mouse hippocampus assessed as percent change in Reads Per kilo base per Million mapped reads at 1200 ppm administered as rodent chow starting from 1.5 months and measured after 7 months by RNA-Seq analysis (reference value: 85.126 to 114.292 %); assay type: functional; conditions: route po, time 5.5 months, 4015 h
[5] = Half-life in female rat at 1.13 mg/kg, iv administered as single dose; assay type: ADME, organism-based; conditions: in vivo
Mus musculus [6] = assay: Effect on APP processing pathway in 5XFAD mouse assessed as C-terminal PS1 protein signal intensity in cortex at 1200 ppm administered as rodent starting from 1.5 months and measured after 7 months (reference value: 42.868 to 145.444 %); assay type: functional; conditions: route po, time 5.5 months, 4015 h
[7] = Effect on Hexb gene expression in 5XFAD mouse hippocampus at 1200 ppm administered as rodent chow starting from 1.5 months and measured after 7 months by RNA-Seq analysis (reference value: 90.736 to 123.2 RPKM); assay type: functional; conditions: route po, time 5.5 months, 4015 h
[8] = Effect on Clec7a gene expression in 5XFAD mouse thalamus at 1200 ppm administered as rodent chow starting from 1.5 months and measured after 7 months by RNA-Seq analysis (reference value: 3.412 to 4.381 RPKM); assay type: functional; conditions: route po, time 5.5 months, 4015 h
How it was run: (§1)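 WT and 5xFAD mice were treated with 1200 ppm PLX5622 chow or control chow from 1.5 to 7 months of age. Brains were microdissected into cortex, hippocampus and thalamus, and RNA was extracted from tissue powder. Whole-transcriptome RNA-Seq libraries were sequenced, with n = 4 per group per region (48 samples).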

Mus musculus [9] = assay: Antialzheimer activity in 5XFAD mouse assessed as number of Iba positive cells per FOV in somatosensory cortex at 1200 ppm administered as rodent chow starting from 1.5 months and measured after 7 months (reference value: 335 to 848); assay type: functional; conditions: route po, time 5.5 months, 4015 h
Aurora kinase B = Aurora kinase B (Homo sapiens, UniProt Q96GD4); assay: Inhibition of AURKB (unknown origin)
[10] = target: Protein kinase C gamma type (Homo sapiens, UniProt P05129); assay: Inhibition of PRKCG (unknown origin)
[11] = target: Tyrosine-protein kinase Lyn (Homo sapiens, UniProt P07948); assay: Inhibition of LYN_B (unknown origin)
[12] = target: Leucine-rich repeat serine/threonine-protein kinase 2 (Homo sapiens, UniProt Q5S007); assay: Inhibition of LRRK2 (unknown origin)
Mus musculus [13] = assay: Antialzheimer activity in 5XFAD mouse assessed as microglial elimination in thalamus at 1200 ppm administered as rodent chow for 10 weeks by Thio-S staining based confocal microscopic analysis; assay type: functional, organism-based; conditions: route po
How it was run: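 1.5-month-old 5xFAD mice fed 1200 ppm PLX5622 chow for 10 weeks; free-floating sections stained with Thio-S and immunolabeled for IBA1 (5% normal serum/0.2% Triton X-100 block, 60 min); confocal imaging of cortex and thalamus to assess remaining microglia.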

Mus musculus [14] = assay: Antialzheimer activity in 5XFAD mouse assessed as number of Thio-S positive plaques per FOV in […] cortex at 1200 ppm administered as rodent chow starting from 1.5 months and measured after 4 months by Thio-S staining based confocal microscopic analysis (reference value: 63 to 124); assay type: functional; conditions: route po, time 2.5 months, 1825 h
[15] = target: Serine/threonine-protein kinase MRCK alpha (Homo sapiens, UniProt Q5VT25); assay: Inhibition of CDC42_BPA (unknown origin)
[16] = target: RAC-beta serine/threonine-protein kinase (Homo sapiens, UniProt P31751); assay: Inhibition of AKT2 (unknown origin)
Mus musculus [17] = assay: Antialzheimer activity in 5XFAD mouse assessed as reduction in myeloid cell numbers in subiculum at 1200 ppm administered as rodent chow starting from 1.5 months and measured after 7 months by immunolabeling based confocal microscopic analysis relative to control; assay type: functional; design: scale not given: the % may be the effect or the level left; conditions: route po, time 5.5 months, 4015 h
Mus musculus [18] = assay: Effect on APP processing pathway in 5XFAD mouse assessed as PEN2 protein signal intensity in cortex at 1200 ppm administered as rodent starting from 1.5 months and measured after 7 months (reference value: 13.636 to 217.511 %); assay type: functional; conditions: route po, time 5.5 months, 4015 h
Mus musculus [19] = assay: Effect on APP processing pathway in 5XFAD mouse assessed as C83 protein signal intensity in cortex at 1200 ppm administered as rodent starting from 1.5 months and measured after 7 months (reference value: 37.776 to 172.037 %); assay type: functional; conditions: route po, time 5.5 months, 4015 h
Mus musculus [20] = assay: Antialzheimer activity in 5XFAD mouse assessed as percent change in claudin-5 intensity of retro spinal cortex at 1200 ppm administered as rodent chow starting from 1.5 months and measured after 4 months by immunolabeling analysis relative to control; assay type: functional; conditions: route po, time 2.5 months, 1825 h
[21] = Effect on Cx3cr1 gene expression in 5XFAD mouse cortex at 1200 ppm administered as rodent chow starting from 1.5 months and measured after 7 months by RNA-Seq analysis (reference value: 15.803 to 19.787); assay type: functional; conditions: route po, time 5.5 months, 4015 h
Mus musculus [22] = assay: Antialzheimer activity in 5XFAD mouse assessed as average diameter of claudin-5 blood vessels in Thio-S positive retro spinal cortex at 1200 ppm administered as rodent chow starting from 1.5 months and measured after 4 months by immunolabeling analysis; assay type: functional; conditions: route po, time 2.5 months, 1825 h
[23] = target: Mitogen-activated protein kinase 12 (Homo sapiens, UniProt P53778); assay: Inhibition of MAPK12 (unknown origin)
[24] = Toxicity in wildtype mouse assessed as number of platform entry at 1200 ppm administered as rodent chow for 10 to 24 weeks by Morris water maze test (reference value: 0 to 5); conditions: in vivo, po, time 10-24 weeks
[25] = Effect on C1qa gene expression in 5XFAD mouse thalamus at 1200 ppm administered as rodent chow starting from 1.5 months and measured after 7 months by RNA-Seq analysis (reference value: 36.243 to 61.660 RPKM); assay type: functional; conditions: route po, time 5.5 months, 4015 h; how it was run: as §1
[26] = AUC (0 to 24 hrs) in mouse brain at 300 ppm administered as rodent chow for 14 days; assay type: ADME, tissue-based; conditions: route po, time 14 day
Mus musculus [27] = assay: Antialzheimer activity in 5XFAD mouse assessed as number of Thio-S positive plaques per FOV in […] cortex at 1200 ppm administered as rodent chow starting from 1.5 months and measured after 7 months by Thio-S staining based confocal microscopic analysis (reference value: 52 to 140); assay type: functional; conditions: route po, time 5.5 months, 4015 h
[28] = Effect on Siglech gene expression in wild type mouse hippocampus at 1200 ppm administered as rodent chow starting from 1.5 months and measured after 7 months by RNA-Seq analysis (reference value: 3.309 to 4.234 RPKM); assay type: functional; conditions: route po, time 5.5 months, 4015 h

Chain of Phosphatidylinositol 4,5-bisphosphate 3-kinase catalytic subunit gamma isoform (P48736 whole entry, canonical isoform): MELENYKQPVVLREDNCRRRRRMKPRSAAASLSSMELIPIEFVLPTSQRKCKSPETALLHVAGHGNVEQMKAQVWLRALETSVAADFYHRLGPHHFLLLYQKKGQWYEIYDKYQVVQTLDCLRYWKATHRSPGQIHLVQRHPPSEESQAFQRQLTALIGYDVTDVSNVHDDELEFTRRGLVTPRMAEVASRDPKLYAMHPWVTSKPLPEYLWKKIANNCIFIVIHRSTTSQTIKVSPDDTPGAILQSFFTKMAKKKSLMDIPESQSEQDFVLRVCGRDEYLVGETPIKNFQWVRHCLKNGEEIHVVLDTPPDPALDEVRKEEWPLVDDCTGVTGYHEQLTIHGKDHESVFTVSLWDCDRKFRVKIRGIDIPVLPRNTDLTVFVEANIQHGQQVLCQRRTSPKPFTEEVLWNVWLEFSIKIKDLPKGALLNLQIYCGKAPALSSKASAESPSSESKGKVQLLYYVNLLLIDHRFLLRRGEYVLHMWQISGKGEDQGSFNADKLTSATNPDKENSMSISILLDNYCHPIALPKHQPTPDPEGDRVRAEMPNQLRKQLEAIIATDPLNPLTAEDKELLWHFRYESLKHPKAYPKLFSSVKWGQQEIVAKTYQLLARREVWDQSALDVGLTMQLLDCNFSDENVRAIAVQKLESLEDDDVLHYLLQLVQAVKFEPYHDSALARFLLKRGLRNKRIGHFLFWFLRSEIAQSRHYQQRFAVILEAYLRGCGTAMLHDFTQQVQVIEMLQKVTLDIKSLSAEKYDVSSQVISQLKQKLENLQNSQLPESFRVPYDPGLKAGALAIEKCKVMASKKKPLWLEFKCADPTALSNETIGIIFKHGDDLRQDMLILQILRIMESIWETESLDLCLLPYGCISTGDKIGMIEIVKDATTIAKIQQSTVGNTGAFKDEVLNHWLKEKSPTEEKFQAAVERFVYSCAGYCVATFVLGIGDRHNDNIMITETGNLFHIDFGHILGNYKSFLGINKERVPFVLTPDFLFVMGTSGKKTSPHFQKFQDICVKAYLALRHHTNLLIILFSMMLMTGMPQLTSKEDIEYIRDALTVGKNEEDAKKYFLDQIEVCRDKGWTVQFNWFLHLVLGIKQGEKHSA
Chain of Leucine-rich repeat serine/threonine-protein kinase 2 (Q5S007 whole entry): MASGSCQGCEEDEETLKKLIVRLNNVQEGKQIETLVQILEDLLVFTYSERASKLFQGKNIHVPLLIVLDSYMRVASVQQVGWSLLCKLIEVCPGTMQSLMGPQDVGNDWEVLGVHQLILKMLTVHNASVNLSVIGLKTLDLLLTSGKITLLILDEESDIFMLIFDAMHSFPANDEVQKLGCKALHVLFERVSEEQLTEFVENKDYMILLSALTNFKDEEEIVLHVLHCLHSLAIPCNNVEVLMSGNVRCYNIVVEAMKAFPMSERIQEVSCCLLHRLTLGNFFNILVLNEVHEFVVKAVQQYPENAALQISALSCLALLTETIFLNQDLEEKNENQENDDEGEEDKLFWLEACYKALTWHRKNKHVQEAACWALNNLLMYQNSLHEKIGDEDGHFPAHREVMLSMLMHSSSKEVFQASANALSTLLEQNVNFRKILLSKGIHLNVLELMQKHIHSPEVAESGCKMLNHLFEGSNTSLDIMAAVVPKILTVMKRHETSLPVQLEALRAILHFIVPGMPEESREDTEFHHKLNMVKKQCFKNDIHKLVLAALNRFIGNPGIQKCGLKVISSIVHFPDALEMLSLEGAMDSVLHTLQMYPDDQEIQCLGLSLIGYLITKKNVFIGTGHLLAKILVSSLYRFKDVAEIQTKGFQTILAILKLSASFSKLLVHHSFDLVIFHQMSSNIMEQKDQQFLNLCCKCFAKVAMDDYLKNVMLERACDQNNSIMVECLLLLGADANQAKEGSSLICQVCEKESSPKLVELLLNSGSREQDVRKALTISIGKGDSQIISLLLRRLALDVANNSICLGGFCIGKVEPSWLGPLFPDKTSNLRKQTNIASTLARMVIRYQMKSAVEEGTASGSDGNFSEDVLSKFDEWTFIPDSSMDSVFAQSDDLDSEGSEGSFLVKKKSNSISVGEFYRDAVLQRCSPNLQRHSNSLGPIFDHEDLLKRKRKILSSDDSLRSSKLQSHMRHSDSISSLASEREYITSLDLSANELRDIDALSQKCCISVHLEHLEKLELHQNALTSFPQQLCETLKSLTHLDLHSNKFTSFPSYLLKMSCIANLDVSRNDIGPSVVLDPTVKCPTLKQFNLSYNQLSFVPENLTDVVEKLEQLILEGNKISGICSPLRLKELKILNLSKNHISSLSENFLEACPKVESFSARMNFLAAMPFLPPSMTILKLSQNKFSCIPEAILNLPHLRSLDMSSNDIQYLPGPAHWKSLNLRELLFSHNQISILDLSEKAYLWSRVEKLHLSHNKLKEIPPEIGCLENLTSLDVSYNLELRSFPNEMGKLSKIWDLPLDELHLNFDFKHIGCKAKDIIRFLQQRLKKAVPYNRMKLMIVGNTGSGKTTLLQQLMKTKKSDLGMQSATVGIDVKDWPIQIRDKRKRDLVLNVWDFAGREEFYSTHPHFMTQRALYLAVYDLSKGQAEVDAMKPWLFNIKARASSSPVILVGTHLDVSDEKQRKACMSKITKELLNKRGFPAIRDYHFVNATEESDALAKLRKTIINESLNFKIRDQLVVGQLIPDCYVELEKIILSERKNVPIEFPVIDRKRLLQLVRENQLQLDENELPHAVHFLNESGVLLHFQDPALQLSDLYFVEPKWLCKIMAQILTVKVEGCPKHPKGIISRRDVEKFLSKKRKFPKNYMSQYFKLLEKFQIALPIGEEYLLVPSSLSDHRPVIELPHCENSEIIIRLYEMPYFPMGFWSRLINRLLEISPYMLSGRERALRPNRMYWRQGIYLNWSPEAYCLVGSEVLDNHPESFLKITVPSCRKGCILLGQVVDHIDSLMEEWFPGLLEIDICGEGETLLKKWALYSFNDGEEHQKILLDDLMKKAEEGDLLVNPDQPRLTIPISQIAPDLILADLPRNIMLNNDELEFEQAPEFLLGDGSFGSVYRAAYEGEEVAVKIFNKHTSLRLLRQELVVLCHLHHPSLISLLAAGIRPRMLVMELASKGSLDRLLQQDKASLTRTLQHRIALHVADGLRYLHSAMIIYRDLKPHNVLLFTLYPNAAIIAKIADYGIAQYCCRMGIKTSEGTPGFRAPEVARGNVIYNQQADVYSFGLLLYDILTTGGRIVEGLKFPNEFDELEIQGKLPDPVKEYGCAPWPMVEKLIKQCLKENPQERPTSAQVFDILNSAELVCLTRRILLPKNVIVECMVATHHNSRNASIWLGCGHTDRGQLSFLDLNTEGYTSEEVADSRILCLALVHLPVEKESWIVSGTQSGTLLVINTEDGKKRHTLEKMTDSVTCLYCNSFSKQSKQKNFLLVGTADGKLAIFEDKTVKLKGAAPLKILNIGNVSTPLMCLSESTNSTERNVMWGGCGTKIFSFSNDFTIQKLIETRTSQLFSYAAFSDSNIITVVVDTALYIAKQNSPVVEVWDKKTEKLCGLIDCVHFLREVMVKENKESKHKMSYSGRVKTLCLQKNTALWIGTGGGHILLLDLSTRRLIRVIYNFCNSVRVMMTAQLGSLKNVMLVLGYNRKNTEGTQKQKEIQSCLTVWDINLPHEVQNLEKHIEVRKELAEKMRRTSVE
Chain of Tyrosine-protein kinase Lyn (P07948 whole entry): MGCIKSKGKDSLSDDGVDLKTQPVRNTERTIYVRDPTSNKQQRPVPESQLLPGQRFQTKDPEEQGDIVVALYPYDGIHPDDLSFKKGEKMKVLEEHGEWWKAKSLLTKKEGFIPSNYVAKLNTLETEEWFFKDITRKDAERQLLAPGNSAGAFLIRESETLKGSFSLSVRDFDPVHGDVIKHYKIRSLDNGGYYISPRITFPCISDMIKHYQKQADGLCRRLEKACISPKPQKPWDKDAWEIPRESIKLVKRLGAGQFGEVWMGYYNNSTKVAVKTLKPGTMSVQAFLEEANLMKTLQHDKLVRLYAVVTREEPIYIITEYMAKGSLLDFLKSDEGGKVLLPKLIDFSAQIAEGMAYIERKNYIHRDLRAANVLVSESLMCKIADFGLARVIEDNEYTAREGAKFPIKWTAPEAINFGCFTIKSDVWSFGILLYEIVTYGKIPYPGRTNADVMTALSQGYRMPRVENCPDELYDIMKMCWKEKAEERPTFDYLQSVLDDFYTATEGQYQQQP
Chain of G protein-coupled receptor kinase 5 (P34947 whole entry): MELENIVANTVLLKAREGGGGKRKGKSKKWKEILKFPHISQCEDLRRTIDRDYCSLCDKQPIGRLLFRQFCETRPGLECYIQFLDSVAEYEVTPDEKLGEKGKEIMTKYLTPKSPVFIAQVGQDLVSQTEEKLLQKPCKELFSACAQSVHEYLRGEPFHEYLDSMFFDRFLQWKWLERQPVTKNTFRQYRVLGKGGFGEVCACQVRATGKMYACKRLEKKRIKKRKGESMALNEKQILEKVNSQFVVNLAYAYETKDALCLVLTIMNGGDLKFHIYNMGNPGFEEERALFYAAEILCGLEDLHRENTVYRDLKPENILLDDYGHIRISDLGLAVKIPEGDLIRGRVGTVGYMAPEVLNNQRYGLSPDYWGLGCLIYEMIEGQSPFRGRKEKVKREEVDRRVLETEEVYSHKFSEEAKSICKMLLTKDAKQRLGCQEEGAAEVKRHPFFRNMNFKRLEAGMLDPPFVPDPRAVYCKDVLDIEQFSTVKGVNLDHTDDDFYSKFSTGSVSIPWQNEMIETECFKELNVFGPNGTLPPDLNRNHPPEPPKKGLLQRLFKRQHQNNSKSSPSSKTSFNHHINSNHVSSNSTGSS
Chain of Mitogen-activated protein kinase 12 (P53778 whole entry): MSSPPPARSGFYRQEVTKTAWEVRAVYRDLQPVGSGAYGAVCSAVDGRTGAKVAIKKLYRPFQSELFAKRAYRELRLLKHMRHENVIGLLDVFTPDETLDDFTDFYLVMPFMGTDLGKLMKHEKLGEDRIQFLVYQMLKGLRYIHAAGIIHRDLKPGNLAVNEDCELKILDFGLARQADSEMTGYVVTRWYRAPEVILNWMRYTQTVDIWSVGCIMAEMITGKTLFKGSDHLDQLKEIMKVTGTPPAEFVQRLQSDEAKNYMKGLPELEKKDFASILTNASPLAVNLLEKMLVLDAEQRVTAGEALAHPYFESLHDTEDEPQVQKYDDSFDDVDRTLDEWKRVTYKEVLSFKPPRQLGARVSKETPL

For COc1ncc(F)cc1CNc1ccc(Cc2c[nH]c3ncc(C)cc23)c(F)n1 [PLX-5622], the Activity (Mus musculus [1]) was “Active”, the pIC50 [2] was < 6.00 and the pIC50 [3] was < 6.00. The Activity [4] was 76.544%, the half-life [5] was 3.9 h and the Activity (Mus musculus [6]) was 12.015%. It also gave an Activity [7] of 16.382 RPKM, an Activity [8] of 0 RPKM and an Activity (Mus musculus [9]) of 0. The pIC50 (Aurora kinase B) was < 6.00, the pIC50 [10] was < 6.00 and the pIC50 [11] was < 6.00. For the same molecule, the pIC50 [12] was < 6.00, the Activity (Mus musculus [13]) was “inactive” and the Activity (Mus musculus [14]) was 13. The pIC50 [15] was < 6.00, the pIC50 [16] was < 6.00 and the Activity (Mus musculus [17]) was 77%. It also gave an Activity (Mus musculus [18]) of 7.565%, an Activity (Mus musculus [19]) of 70.442% and an Activity (Mus musculus [20]) of 33.704%. The Activity [21] was 0.341 RPKM, the Activity (Mus musculus [22]) was 4.447 um and the pIC50 [23] was < 6.00. It also gave an Activity [24] of 1, an Activity [25] of 0.199 RPKM and an AUC at 336 h [26] of 23100 ng·h/mL. The Activity (Mus musculus [27]) was 17 and the Activity [28] was 0 RPKM.

— ChEMBL document CHEMBL5649170, “Sustained microglial depletion with CSF1R inhibitor impairs parenchymal plaque development in an Alzheimer's disease model” (Nat Commun, 2019)
